Calls of active or inactive are those of the source.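 The calls were made as follows, unless noted: active = GFP response above 150% of the DMSO level; inconclusive = fewer than 70 events counted for a yeast strain; inactive = the rest.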
Columns and labels:
[1] = RPL19A-GFP modulators, yeast TOR pathway, confirmation, cell-based, S. cerevisiae, flow cytometry, cherry picks, mother/daughter gates (AID 2270;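 active = GFP response below 50% of the DMSO control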); settings: S. cerevisiae RPL19A-GFP strain, 3 h, at 10 µM, stronger effect = lower value, 100 = same GFP as DMSO wells
[2] = LAP4-GFP expression modulators in yeast, confirmation, cell-based, cherry picks, flow cytometry, mother/daughter gates (AID 2271;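 active = GFP response above 150% of the DMSO control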;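 also: ratio of sample to DMSO plate mean so 100% equals DMSO level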); settings: S. cerevisiae LAP4-GFP strain, 3 h, at 10 µM, stronger effect = higher value, 100 means same as DMSO control
Summary of the method: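 System: GFP-fusion yeast strain | Input: Yeast cells seeded at OD600 of 0.2 | Technique: HT flow cytometry, GFP fluorescence channel | Read-out: % GFP response vs DMSO | Dosing: Single test-compound dose, 10 µM final | Controls: Positive rapamycin (400 ng/mL), negative DMSO | Times: 3 h treatment at 30 °C with rotation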

[3] = modulators of MEP2-GFP levels in yeast, confirmation, S. cerevisiae, flow cytometry GFP, cherry picks (AID 2272;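 active = GFP response above 150% of the DMSO control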;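 also: ratio of well signal to plate DMSO mean so 100% equals DMSO level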); settings: S. cerevisiae MEP2-GFP strain, 3 h, at 10 µM, stronger effect = higher value
[4] = AGP1-GFP expression modulators, hit retest, confirmation, cell-based, flow cytometry, S. cerevisiae, cherry picks (AID 2273);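 also: median GFP channel fluorescence over the whole cell population gate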; settings: S. cerevisiae AGP1-GFP strain, 3 h, at 10 µM
[5] = modulators of CIT2-GFP expression in yeast, confirmation, S. cerevisiae, GFP fusion, cherry picks, mother/daughter gates (AID 2274); settings: S. cerevisiae CIT2-GFP strain, flow cytometry, 3 h, at 10 µM, stronger effect = higher value
[6] = measured here: daughter cell gate
[7] = measured here: mother cell gate
[8] = measured here: daughter cell gate response
[9] = measured here: mother cell gate response

Compound | GFP response vs DMSO [1] | GFP response vs DMSO [1, 6] | GFP response vs DMSO [1, 7] | GFP response relative to DMSO [2] | GFP response relative to DMSO [2, 8] | GFP response relative to DMSO [2, 9] | GFP response vs DMSO [3] | GFP response, % of DMSO [4] | GFP response, % of DMSO [5] | GFP response, % of DMSO [5, 6] | GFP response, % of DMSO [5, 7]
CCc1ccc(NC(=O)c2nc(S(=O)(=O)Cc3ccccc3)ncc2Cl)cc1 | 94.8% (inactive) | 94.2% | 93.8% | 126% (inactive) | 118% | 124% | 97.5% (inactive) | 96% (inactive) | 87.8% (inactive) | 90.9% | 82.8%
COc1cc(-c2noc(-c3cccc(Cl)c3)n2)cc(OC)c1OC | 96.2% (inactive) | 97% | 95.8% | 90.6% (inactive) | 88.2% | 91.3% | 103% (inactive) | 99.5% (inactive) | 101% (inactive) | 101% | 103%
O=C(OCc1ccco1)c1ccc(S(=O)(=O)N2CCCCC2)cc1 | 101% (inactive) | 97.9% | 101% | 98.2% (inactive) | 97.5% | 98.4% | 99% (inactive) | 96.1% (inactive) | 102% (inactive) | 99.2% | 91.9%
CC(C)(C)c1ccc(C(=O)N/N=C/c2cccc(Cl)c2)cc1 | 96% (inactive) | 96.4% | 95.4% | 100% (inactive) | 101% | 102% | 99.3% (inactive) | 97% (inactive) | 91.7% (inactive) | 92.3% | 92.6%
COc1ccc(NS(=O)(=O)c2cccc3ccccc23)cc1 | 99.4% (inactive) | 99.6% | 99.2% | 97.9% (inactive) | 97.6% | 97.2% | 102% (inactive) | 101% (inactive) | 99.7% (inactive) | 99.1% | 98.5%
COc1cc(/C=C2\N=C(C)OC2=O)cc(Cl)c1OC(C)=O | 107% (inactive) | 109% | 102% | 117% (inactive) | 115% | 118% | 105% (inactive) | 99.8% (inactive) | 108% (inactive) | 112% | 103%
Cc1noc2ncnc(Sc3ccc(Br)cc3)c12 | 97.2% (inactive) | 94.2% | 94.7% | 137% (inactive) | 133% | 135% | 103% (inactive) | 98.8% (inactive) | 108% (inactive) | 106% | 105%
O=C(CN1CCN(Cc2ccccc2Cl)C1=O)NC1CCCCCCC1 | 98.2% (inactive) | 98.6% | 99.7% | 96.7% (inactive) | 97.6% | 95.1% | 100% (inactive) | 99.7% (inactive) | 107% (inactive) | 106% | 104%
O=C(Nc1nccs1)C(c1ccccc1)N1CCCCC1 (centres undefined) | 103% (inactive) | 100% | 104% | 93.1% (inactive) | 94.2% | 93.1% | 103% (inactive) | 101% (inactive) | 94.4% (inactive) | 92% | 94.4%
CCOC(=O)Cc1csc(NC(=O)COc2ccc(N(C)S(=O)(=O)c3cccs3)cc2)n1 | 95% (inactive) | 94.9% | 92% | 102% (inactive) | 101% | 98.3% | 105% (inactive) | 96.6% (inactive) | 95.5% (inactive) | 97.2% | 95%
COc1cc(/C=C/C(=O)c2c(O)cc(C)oc2=O)cc(OC)c1O | 98.2% (inactive) | 99.6% | 96.8% | 106% (inactive) | 104% | 106% | 105% (inactive) | 101% (inactive) | 97.3% (inactive) | 99.2% | 94.4%
O=C(N/N=C/c1c(Cl)cccc1Cl)c1ccc(F)cc1 | 95% (inactive) | 96.1% | 95.7% | 105% (inactive) | 102% | 105% | 96.8% (inactive) | 97.1% (inactive) | 103% (inactive) | 103% | 102%
CC1CN(c2nnnn2-c2ccccc2)CC(C)O1 (centres undefined) | 99% (inactive) | 99.1% | 99.8% | 102% (inactive) | 101% | 100% | 96.2% (inactive) | 100% (inactive) | 101% (inactive) | 103% | 99.7%
CCOC(=O)CSC1=NC(=O)/C(=C/c2ccc(OC)cc2)S1 | 100% (inactive) | 92.5% | 98.2% | 154% (active) | 139% | 159% | 103% (inactive) | 102% (inactive) | 79.7% (inactive) | 79.4% | 71.8%
CN1Cc2sc(NC(=S)NC(=O)c3ccccc3)c(C#N)c2CC1(C)C | 99.5% (inactive) | 99.8% | 100% | 109% (inactive) | 104% | 111% | 133% (inactive) | 106% (inactive) | 109% (inactive) | 109% | 110%
O=C(O)Cc1sc(Nc2ccccc2)nc1-c1cccs1 | 97.8% (inactive) | 98% | 97.9% | 149% (inactive) | 144% | 156% | 110% (inactive) | 99.7% (inactive) | 104% (inactive) | 104% | 103%
Clc1ccccc1N=C1NN=C(c2cccs2)CS1 | 96.8% (inactive) | 93.4% | 95.7% | 108% (inactive) | 106% | 113% | 90.5% (inactive) | 98.8% (inactive) | 90.1% (inactive) | 88.4% | 89.5%

Compound | GFP response vs DMSO [1] | GFP response vs DMSO [1, 6] | GFP response vs DMSO [1, 7] | GFP response relative to DMSO [2] | GFP response relative to DMSO [2, 8] | GFP response relative to DMSO [2, 9] | GFP response vs DMSO [3] | GFP response, % of DMSO [4] | GFP response, % of DMSO [5] | GFP response, % of DMSO [5, 6] | GFP response, % of DMSO [5, 7]
N=c1ccn(CC(=O)c2ccc(-c3ccccc3)cc2)cc1 | 99.7% (inactive) | 99.3% | 98.8% | 96.5% (inactive) | 93.6% | 99.5% | 104% (inactive) | 92.1% (inactive) | 96.4% (inactive) | 96.4% | 95.6%
O=C(COC(=O)c1n[nH]c2ccccc12)c1cc(F)ccc1F | 99.5% (inactive) | 99% | 101% | 97.4% (inactive) | 98.7% | 98.3% | 97.8% (inactive) | 97.6% (inactive) | 97.8% (inactive) | 96.5% | 99.8%
COc1ccc(C2=NN(S(C)(=O)=O)C(c3ccc4nccnc4c3)C2)cc1 (centres undefined) | 101% (inactive) | 99.8% | 102% | 99.8% (inactive) | 103% | 103% | 102% (inactive) | 97.6% (inactive) | 92.6% (inactive) | 93.2% | 91.2%
O/C=c1\ccc2cccc3nc(C(F)(F)F)nc1c23 | 111% (inactive) | 111% | 110% | 172% (active) | 167% | 178% | 269% (active) | 108% (inactive) | 179% (active) | 171% | 181%
O=C(c1ccccc1F)N1CCN(c2ccccc2)CC1 | 97% (inactive) | 97.9% | 97.6% | 99.2% (inactive) | 101% | 98.3% | 105% (inactive) | 95.2% (inactive) | 98.3% (inactive) | 101% | 98.5%
CC(C)(C)C(=O)C(Cl)C(=O)Nc1ccccc1 (centres undefined) | 79.7% (inactive) | 89.6% | 72.1% | 300% (active) | 186% | 271% | 145% (inactive) | 135% (inactive) | 126% (inactive) | 106% | 115%
O=C(c1ccccc1F)N1CCN(c2ccccc2F)CC1 | 101% (inactive) | 99.8% | 102% | 98.7% (inactive) | 100% | 99.3% | 100% (inactive) | 95% (inactive) | 104% (inactive) | 105% | 105%
Cc1cc(S(=O)(=O)c2ccc([N+](=O)[O-])cn2)ccc1Br | 87.9% (inactive) | 89.9% | 82.2% | 143% (inactive) | 118% | 156% | 114% (inactive) | 113% (inactive) | 120% (inactive) | 138% | 103%
Cc1cccc(CS(=O)(=O)c2ncc(Cl)c(C(=O)NCc3ccccc3)n2)c1 | 99% (inactive) | 96.4% | 99.1% | 108% (inactive) | 108% | 108% | 100% (inactive) | 102% (inactive) | 95.2% (inactive) | 91.5% | 95.5%
Cc1cc(NC(=O)c2cncc(Br)c2)ccc1NC(=O)c1cc2ccccc2o1 | 102% (inactive) | 100% | 104% | 90.2% (inactive) | 87.9% | 95.2% | 109% (inactive) | 95% (inactive) | 99.1% (inactive) | 98.1% | 97.7%
CC[n+]1ccc(/C=C/c2c[nH]c3ccccc23)cc1 | 100% (inactive) | 101% | 98.8% | 104% (inactive) | 104% | 105% | 128% (inactive) | 102% (inactive) | 117% (inactive) | 119% | 119%
Cc1ccnc(N2C(=O)c3cccc4c([N+](=O)[O-])ccc(c34)C2=O)c1 | 102% (inactive) | 101% | 95% | 182% (active) | 177% | 178% | 318% (active) | 123% (inactive) | 177% (active) | 159% | 164%
Cc1ccc(C(=O)OCC(=O)Nc2ccccc2Sc2ccccc2)cc1C | 99% (inactive) | 97.8% | 99.7% | 96.1% (inactive) | 99.7% | 97.2% | 96.6% (inactive) | 99.3% (inactive) | 103% (inactive) | 103% | 105%
COc1ccc(-c2nn(-c3ccccc3)cc2C(=O)N/N=C/c2ccc([N+](=O)[O-])o2)cc1 | 103% (inactive) | 103% | 103% | 84.2% (inactive) | 92.5% | 92.1% | 100% (inactive) | 96.7% (inactive) | 113% (inactive) | 110% | 115%
C=CCn1c(=N)c(C#N)cc2c(=O)n3ccccc3nc21 | 98% (inactive) | 95.4% | 93% | 99.2% (inactive) | 99.2% | 98.3% | 105% (inactive) | 100% (inactive) | 101% (inactive) | 97.2% | 87.8%
CCc1nnc(NC(=O)c2nc(S(=O)(=O)Cc3cccc(C)c3)ncc2Cl)s1 | 93.9% (inactive) | 93.1% | 92.7% | 105% (inactive) | 102% | 102% | 104% (inactive) | 105% (inactive) | 99.3% (inactive) | 100% | 98%
Cc1nn(C)cc1C(C)NC(=O)c1cc(COc2ccc(F)c(F)c2)on1 (centres undefined) | 101% (inactive) | 100% | 102% | 93.8% (inactive) | 94.1% | 96.2% | 100% (inactive) | 93.7% (inactive) | 97.8% (inactive) | 98.1% | 97.7%

Source: PubChem BioAssay
